PFA and ED50 data for 15 compounds are collected here from ChEMBL document CHEMBL1124808, “The synthesis and antiallergy activity of 1-(aryloxy)-4-(4-arylpiperazinyl)-2-butanol derivatives” (1990).

The structures appear in SMILES notation.

Common to all, as to format: functional
Assay [1] has as its system Rattus norvegicus. Briefly: Percent change in volume of foot edema of test compound to that of positive control was determined at a dose of 10 mg/kg in rat; […].
In assay [2] the test system is Rattus norvegicus. Briefly: Percent change in volume of foot edema of test compound to that of positive control was determined at a dose of 31.6 mg/kg in rat; […]/-69.
The test system of assay [3] is Rattus norvegicus. As to the kind of experiment: Oral Antiallergic activity in the passive foot anaphylaxis (PFA) assay of various amines at the dose of 3.16 mg/kg; -33/-84.
Assay [4] relates to Rattus norvegicus. Briefly: Percent change in volume of foot edema of test compound to that of positive control was determined at a dose of 10 mg/kg in rat; -9/-80.
Assay [5] concerns Rattus norvegicus. Briefly: Percent change in volume of foot edema of test compound to that of positive control was determined at a dose of 31.6 mg/kg in rat; -61/-63.
Assay [6] concerns Rattus norvegicus. Briefly: Percent change in volume of foot edema of test compound to that of positive control was determined at a dose of 10 mg/kg in rat; -61/-88.
Assay [7] deals with Rattus norvegicus. As to the kind of experiment: Percent change in volume of foot edema of test compound to that of positive control was determined at a dose of 31.6 mg/kg in rat; -75/-83.
The test system of assay [8] is Rattus norvegicus. Briefly: Oral Antiallergic activity in the passive foot anaphylaxis (PFA) assay of various amines at the dose of 3.16 mg/kg; -38/-78.
Assay [9] deals with Rattus norvegicus. Briefly: Percent change in volume of foot edema of test compound to that of positive control was determined at a dose of 31.6 mg/kg in rat; -23/-81.
Assay [10] deals with Rattus norvegicus. Briefly: Percent change in volume of foot edema of test compound to that of positive control was determined at a dose of 10 mg/kg in rat; -11/-65.
Assay [11] concerns Rattus norvegicus. Briefly: Percent change in volume of foot edema of test compound to that of positive control was determined at a dose of 31.6 mg/kg in rat; -66/-66.
In assay [12] the test system is Rattus norvegicus. As to the kind of experiment: Percent change in volume of foot edema of test compound to that of positive control was determined at a dose of 31.6 mg/kg in rat; -35/-69.
For assay [13], the system named is Rattus norvegicus. As to the kind of experiment: Percent change in volume of foot edema of test compound to that of positive control was determined at a dose of 31.6 mg/kg in rat; -17/-70.
The subject of assay [14] is Rattus norvegicus. As to the kind of experiment: Percent change in volume of foot edema of test compound to that of positive control was determined at a dose of 10 mg/kg in rat; +14/-44.
Assay [15] deals with Rattus norvegicus. Briefly: Percent change in volume of foot edema of test compound to that of positive control was determined at a dose of 31.6 mg/kg in rat; -48/-84.
For assay [16], the species on record is Cavia porcellus. Briefly: Dose that protects 50% of guinea pig from collapse was determined in guinea pig anaphylaxis assay. The following applies: read-out: PD50. The procedure, abridged: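 Guinea pigs dosed by gavage (10 mL/kg) with compound in 0.5% Tween 80/water; reference theophylline 100 mg/kg po. At 1–24 h, exposed in chamber to aerosolized 1% (w/v) egg albumin at 10 L air/min for up to 5 min; protected if no collapse within 5 min. PD50 by Litchfield and Wilcoxon.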

Assay [17] relates to Rattus norvegicus. As to the kind of experiment: Percent change in volume of foot edema of test compound to that of positive control was determined at a dose of 10 mg/kg in rat; -34/-78.
For assay [18], the system named is Rattus norvegicus. As to the kind of experiment: Percent change in volume of foot edema of test compound to that of positive control was determined at a dose of 31.6 mg/kg in rat; -88/-75.
Assay [19] deals with Rattus norvegicus. Briefly: Percent change in volume of foot edema of test compound to that of positive control was determined at a dose of 10 mg/kg in rat; -10/-44.
The test system of assay [20] is Rattus norvegicus. As to the kind of experiment: Percent change in volume of foot edema of test compound to that of positive control was determined at a dose of 31.6 mg/kg in rat; -54/-44.
Assay [21] has as its system Rattus norvegicus. Briefly: Percent change in volume of foot edema of test compound to that of positive control was determined at a dose of 31.6 mg/kg in rat; 39/-78.
Assay [22] deals with Rattus norvegicus. As to the kind of experiment: Percent change in volume of foot edema of test compound to that of positive control was determined at a dose of 31.6 mg/kg in rat; -40/-81.
For assay [23], the system named is Rattus norvegicus. As to the kind of experiment: Percent change in volume of foot edema of test compound to that of positive control was determined at a dose of 10 mg/kg in rat; -53/-76.
The test system of assay [24] is Rattus norvegicus. As to the kind of experiment: Percent change in volume of foot edema of test compound to that of positive control was determined at a dose of 3.16 mg/kg in rat; -50/-84.
Assay [25] deals with Rattus norvegicus. As to the kind of experiment: Percent change in volume of foot edema of test compound to that of positive control was determined at a dose of 31.6 mg/kg in rat; -83/-69.
In assay [26] the test system is Rattus norvegicus. As to the kind of experiment: Percent change in volume of foot edema of test compound to that of positive control was determined at a dose of 10 mg/kg in rat; -55/-63.
The subject of assay [27] is Rattus norvegicus. As to the kind of experiment: Percent change in volume of foot edema of test compound to that of positive control was determined at a dose of 3.16 mg/kg in rat; -36/-80.
For assay [28], the system named is Rattus norvegicus. As to the kind of experiment: Percent change in volume of foot edema of test compound to that of positive control was determined at a dose of 31.6 mg/kg in rat; -78/-69.
The subject of assay [29] is Rattus norvegicus. As to the kind of experiment: Percent change in volume of foot edema of test compound to that of positive control was determined at a dose of 31.6 mg/kg in rat; -15/-60.

`Cc1cc(OCC(O)CCN2CCN(c3ccccc3)CC2)ccc1Cl` (stereo unspecified): the PFA is reported as -45 in assay [1], -71 in assay [2] and -33 in assay [3].

On to `OC(CCN1CCN(c2ccc(Cl)c(Cl)c2)CC1)COc1ccccc1` (stereo unspecified), for which the results for the PFA in assay [4] and in [5] were -9 and -61, respectively.

As to `CC(=O)c1ccc(N2CCN(CCC(O)COc3ccc(Cl)cc3)CC2)cc1` (stereo unspecified), the PFA in assay [6] was -61; in assay [7] it was -75; in [8] it was -38.

Take `OC(COc1ccccc1)CN1CCN(c2ccccc2)CC1` (stereo unspecified): the PFA in assay [9] is -23.

As for `Cc1ccc(OCC(O)CCN2CCN(c3ccccc3)CC2)cc1` (stereo unspecified), the figures for the PFA in assay [10] and in assay [11] were -11 and -66, respectively.

With `OC(CCN1CCN(c2ccccc2)CC1)COc1cccc2ccccc12` (stereo unspecified), the PFA in assay [12] was -35.

Regarding `OC(CCOc1ccccc1)CN1CCN(c2ccccc2)CC1` (stereo unspecified), the PFA in assay [13] is -17.

For `Cc1cc(C)cc(OCC(O)CCN2CCN(c3ccccc3)CC2)c1` (stereo unspecified), the PFA in assay [14] is 14; in assay [15], -48.

For the compound `OC(CCN1CCN(c2ccccc2)CC1)COc1ccccc1` (stereo unspecified), the ED50 in [16] worked out at 40 mg/kg. Further, the values for the PFA in assay [17] and in assay [18] were -34 and -88, respectively.

Consider `COc1ccc(OCC(O)CCN2CCN(c3ccccc3)CC2)cc1` (stereo unspecified), for which the PFA in assay [19] was -10; in assay [20], -54.

`OC(CCN1CCN(c2cccc(C(F)(F)F)c2)CC1)COc1ccccc1` (stereo unspecified) came in with a PFA in assay [21] of 39.

In the case of `c1ccc(OCCN2CCN(c3ccccc3)CC2)cc1`, the PFA in [22] is listed as -40.

With `OC(CCN1CCN(c2ccccc2)CC1)COc1ccc(Cl)cc1` (stereo unspecified), in assay [16], the ED50 was found to be 6.69 mg/kg. The PFA in assay [23] is given as -53; in assay [24] it was -50; in [25], -83.

As for `OC(CCN1CCN(c2ccc(F)cc2)CC1)COc1ccc(Cl)cc1` (stereo unspecified), the PFA is on record as -55 in assay [26], -36 in [27] and -78 in assay [28].

With `CN(C)CCOC(c1ccccc1)c1ccccc1` [DIPHENHYDRAMINE], the ED50 in assay [16] came out at 23.3 mg/kg. Besides, the PFA in [29] was -15.
